High-throughput results from PubChem BioAssay.
The list is not random: actives were taken first. Their share in the collection is about 1.9%.
Runt-SMMHC FRET – inhibitors of RUNX1 Runt–CBFb-SMMHC binding, primary screen, biochemical, FRET, Cerulean-Runt, Venus-CBFb-SMMHC, uHTS. Runt-related transcription factor 1 (Homo sapiens) + Core-binding factor subunit beta …. Cerulean-Runt/Venus-CBFb-SMMHC FRET ratio 530/480, 1 h. inhibition, % at 20 µM. 0.74% of 220,000 active;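 active = mean inhibition across duplicate retests at 20 µM reaching about 50%, limit read from the data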;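 note: 0% = DMSO wells and 100% = wells with excess untagged CBFb-SMMHC; inhibitors lower the FRET ratio by blocking Runt binding to CBFb-SMMHC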
Target sequence (Q01196 whole entry, looked up): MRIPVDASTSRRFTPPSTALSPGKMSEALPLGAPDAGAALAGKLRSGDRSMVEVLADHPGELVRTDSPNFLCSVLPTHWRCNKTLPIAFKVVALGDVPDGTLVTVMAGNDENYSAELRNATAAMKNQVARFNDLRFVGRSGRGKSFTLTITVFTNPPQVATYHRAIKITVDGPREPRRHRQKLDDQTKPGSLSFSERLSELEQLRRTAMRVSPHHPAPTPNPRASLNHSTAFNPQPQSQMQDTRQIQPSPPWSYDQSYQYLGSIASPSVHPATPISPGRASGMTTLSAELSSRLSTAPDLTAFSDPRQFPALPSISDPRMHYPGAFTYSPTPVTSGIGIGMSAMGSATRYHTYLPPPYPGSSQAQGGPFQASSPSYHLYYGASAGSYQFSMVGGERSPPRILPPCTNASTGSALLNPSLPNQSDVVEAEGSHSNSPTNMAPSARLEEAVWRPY
Target sequence (Q13951 whole entry, looked up): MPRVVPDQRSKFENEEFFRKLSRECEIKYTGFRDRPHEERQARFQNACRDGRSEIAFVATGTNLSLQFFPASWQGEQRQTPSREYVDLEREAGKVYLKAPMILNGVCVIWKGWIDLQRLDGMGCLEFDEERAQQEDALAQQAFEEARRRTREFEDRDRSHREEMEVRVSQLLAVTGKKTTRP
RanGTP-Imp inh – inhibitors of RanGTP-importin-beta interaction, primary screen, biochemical, FRET, CFP-Ran, YFP-importin-beta, homogeneous; Ran GTPase (GTP-bound) - importin-beta complex; cell-free CFP-Ran/YFP-importin-beta FRET ratio; inhibition, % (no concentration beside the values); 1.1% of 300,000 active; AID 2216, 2009;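 active = more than half of the replicate wells show a fall in the fluorescence ratio signal beyond about 16%, limit read from the data, passing the limit was not always enough; inconclusive = exactly half of the replicate wells pass the set limit; inactive = fewer than half of replicates pass the limit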;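 note: 0% = DMSO wells and 100% = Ran loaded with GDP instead of GTP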
Tb hexokinase – Trypanosoma brucei hexokinase 1 inhibitors, primary screen, biochemical, G6PDH-coupled NADH absorbance, MLSCN library | recombinant TbHK1, G6PDH-coupled NADH A340 | 0.11% of 220,000 active | hexokinase 1 [Trypanosoma brucei] | AID 1430, 2008 | inhibition, % at 10 µM;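 active = inhibition of 50% or more in the single-dose primary screen; inactive = inhibition below 50%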
Hck-Nef inh – inhibitors of Nef-activated human Hck kinase, primary screen, biochemical, Z-Lyte FRET, 384-well, Hck-YEEI. Recombinant Hck-YEEI plus Nef, Z-Lyte FRET kinase assay. inhibition, % at 20 µM. 0.68% of 220,000 active. AID 463187, 2010;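 active = Hck-Nef kinase inhibition above about 50%, limit read from the data; inactive = inhibition below that limit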;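 note: 0% = DMSO with Hck plus Nef and 100% = Hck alone without Nef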
Runt-CBFb FRET – inhibitors of RUNX1 Runt–CBFb binding, primary screen, biochemical, FRET, Cerulean-Runt, Venus-CBFb, uHTS | Runt-related transcription factor 1 (Homo sapiens) + Core-binding factor subunit beta … | Cerulean-Runt/Venus-CBFb FRET ratio 530/480, 1 h | inhibition, % at 20 µM | 0.46% of 220,000 active;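 active = inhibition over about 50% at 20 µM in the single-dose screen, limit read from the data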;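 note: 0% = DMSO wells and 100% = excess unlabeled CBFb competitor control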
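test system = Cerulean-tagged RUNX1 Runt domain (FRET donor) fusion protein | reagent = Venus-CBFb binding partner, 100 nM | incubation = protein complex preformed 1 h, compound exposure 1 h, room temperature, dark | detection = FRET fluorescence | read-out basis = loss of energy transfer signal | controls = 5 µM unlabeled CBFb as full-inhibition high control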
* = called active by the depositor; ? = inconclusive; · = no result shown; + = active, no number.

SMILES	Runt-SMMHC FRET	RanGTP-Imp inh	Tb hexokinase	Hck-Nef inh	Runt-CBFb FRET
O=C(c1ccc2c3c(cccc13)CC2)C1CCCN(Cc2cccnc2)C1 (centres undefined)	-4	-3	-9	17	-4
Cc1nc2nc(-c3ccc(F)cc3)cn2nc1C	·	95*	·	·	·
CCOC(=O)N1CCN(S(=O)(=O)c2ccc(C(=O)Nc3sc4c(c3C(N)=O)CCN(CC)C4)cc2)CC1	·	43*	·	·	·
CCC(C)C(=O)Nc1cc(C(=O)OC)ccc1C(=O)OC (centres undefined)	-1	5	-8	2	3
CN1CCc2c(sc(NC(=O)c3ccc(S(=O)(=O)N4CCc5ccccc54)cc3)c2C(N)=O)C1	14	3	-20	-45	7
N#CC(C#N)=C1C=C2C=C(N3CCCCCC3)CCC2CC1 (centres undefined)	83*	45*	-5	3	4
Nc1cccc2c1C(=O)N(CC(=O)NC13CC4CC(CC(C4)C1)C3)C2=O	93*	5	-4	14	20
Cc1ccc(C2=NN(C(=O)CNCCO)C(c3cccs3)C2)cc1 (centres undefined)	·	3	·	·	·
Cc1ccc2oc(=O)c3cc(C(=O)NCCN4CCN(C)CC4)sc3c2c1	0	27*	-56	4	2
COC(=O)CC1COc2ccccc2N1C(=O)c1ccc(Cl)cc1 (centres undefined)	1	179*	-3	0	-1
COc1ccc(C(=O)CSc2nnc(-c3cc4ccccc4cc3O)n2Cc2ccco2)cc1	6	-4	4	1	20
C/C(N=Nc1nc2ccccc2s1)=N\Nc1ccccc1O	-5	-1	8	26	-2
CCOC(=O)Cc1csc(SCn2nnc3ccccc3c2=O)n1	-1	4	-5	-6	0
CC(C)C(=O)Nc1nnc(SCC(=O)NC2CCCC2)s1	·	-4	·	·	·
S=C(NCc1ccccn1)Nc1ccc(Cl)cc1	2	1	3	-1	-4
CCN1CCc2c(sc(NC(=O)c3ccc(S(=O)(=O)N(C)CC4CCCO4)cc3)c2C(N)=O)C1 (centres undefined)	·	48*	·	·	·
CC(=O)N1CCc2c(sc(NC(=O)CS(=O)(=O)c3ccc(F)cc3)c2C#N)C1	·	2	·	·	·
CCOc1cc(/C=C(/C#N)c2ccc(F)cc2)ccc1OCc1ccc(C(=O)O)o1	-4	-1	-12	27	-1
CCn1c(O)c(/C=C2\C=Nc3ccccc32)sc1=O	3	0	-5	19	-2
CCc1nnc(NC(=O)C(C)Sc2ccccc2)s1 (centres undefined)	0	25*	-3	1	0
CC1C2=C(CC(C)(C)CC2=O)NC2=C1C(=O)CC(C)(C)C2	86*	136*	-5	39	21
Cc1cccc(-n2c(O)c(C=Nc3ccccc3O)c3ccccc3c2=O)n1	7	30*	-13	3	1
O=C(COC(=O)CCC(=O)c1ccccc1)Nc1nnc(-c2ccccc2)o1	·	-1	·	·	·
O=C(Nc1ccc2c(c1)OCO2)c1ccc(S(=O)(=O)NCC2CCCO2)cc1 (centres undefined)	2	-2	-3	15	0
O=C(CSc1ncnc2c1oc1ccccc12)Nc1cccc(C(F)(F)F)c1	-4	1	-2	0	0
SMILES	Runt-SMMHC FRET	RanGTP-Imp inh	Tb hexokinase	Hck-Nef inh	Runt-CBFb FRET
S=C(NCc1ccco1)Nc1cccc(Cl)c1Cl	1	0	-3	21	3
Nc1c2ccccc2nc2ccccc12	82*	175*	-5	93*	10
COc1cccc2cc(C(=O)NC3CC4CCC3C4)oc12 (centres undefined)	·	26*	·	·	·
N=c1oc2cc(O)ccc2cc1C(=O)Nc1nc2ccccc2s1	63*	136*	-15	81*	19
N=c1c(C(=O)NCc2ccco2)cc2c(=O)n3ccccc3nc2n1CC1CCCO1 (centres undefined)	·	130*	5	47	·
O=c1oc2ccc3ccccc3c2cc1-c1nnc(-c2ccccc2)o1	39	122*	3	2	76*
CCn1c(SCC(=O)N/N=C/c2c[nH]c3ccccc23)nnc1-c1ccc(C(C)(C)C)cc1	2	2	-10	5	-5
CN(C)/C=N/c1nc2nccc(-c3ccc(F)cc3)n2n1	-1	-3	-26	22	2
CCS(=O)(=O)c1ccc(O)c(NC(=O)Nc2ccc(C(C)(C)C)cc2)c1	2	-2	-3	26	1
Nc1n[nH]c2cc(=O)n(-c3cccc(C(F)(F)F)c3)nc12	86*	118*	-5	26	64*
O=C1CCNc2cc3ccccc3cc21	75*	38*	-5	8	16
CCOc1cc(/C=C(/C#N)c2nc3ccccc3[nH]2)ccc1OCc1ccc(C(=O)O)o1	26	0	-9	64*	15
COc1ccc(-c2nnc(-c3cc4c(ccc5ccccc54)oc3=O)o2)cc1	39	-6	0	2	16
Cc1ccc(N2C3=C(C(=O)CC(C)(C)C3)C(c3cn(C)nc3C)C3=C2CC(C)(C)CC3=O)cc1	·	26*	·	·	·
CCN(Cc1ccccc1)c1ccc(/C=N/N=C(N)N)cc1	6	38*	-84	12	-3
COc1ccc(S(=O)(=O)C(C#N)c2nc3ccccc3nc2N2CCC(C)CC2)cc1 (centres undefined)	-6	27*	·	·	-1
Cc1ccc(-n2c(=O)c(C#N)cc3c(=O)n4cccc(C)c4nc32)cc1	59*	93*	-10	67*	122*
CC(=O)Nc1ccc(S(=O)(=O)N2CCN(S(=O)(=O)N3CCC(C)CC3)CC2)cc1	·	0	·	·	·
CN1CCc2c(sc3c2C(=O)NC(c2ccc(-c4ccc(Cl)cc4)o2)N3)C1 (centres undefined)	33	90*	-29	18	114*
CCCCNC(=O)N1CCCN(c2ccc(C#N)cn2)CC1	·	2	·	·	·
O=C(NCCO)c1cccc2c1-c1ccccc1C2=O	-1	-2	2	2	2
COc1ccc(OC)c(C2C3=C(CCCC3=O)Nc3c2c(=O)n(C)c(=O)n3C)c1 (centres undefined)	73*	3	-26	6	33
COCCn1c(=N)c(C(=O)NCCc2ccccc2)cc2c(=O)n3cccc(C)c3nc21	·	192*	-4	104*	·
N#C/C(=C/c1ccc(F)cc1)c1nnc(NC(=O)c2ccccc2)s1	81*	-5	-15	-14	2
CCn1c(=N)c(S(=O)(=O)c2ccc(Cl)cc2)cc2c(=O)n3ccccc3nc21	·	2	2	20	·
O=C(NCc1ccccc1)c1ccc2nc(-c3ccco3)c(-c3ccco3)nc2c1	-46	25*	-4	2	-1
CCOc1cc(-c2cc(-c3ccc(N)cc3)nc(N)c2C#N)ccc1O	80*	48*	-26	17	46
CCOc1ccc(NC(=S)N(C)C)cc1	-1	4	-14	-9	0
